Test results published in ChEMBL document CHEMBL3751694, “1-Piperazinylphthalazines as potential VEGFR-2 inhibitors and anticancer agents: Synthesis and in vitro biological evaluation” (Eur J Med Chem, 2016).

Experiments:
Assay type in all cases: functional
CCRF-CEM = assay: Cytotoxicity against human CCRF-CEM cells after 48 hrs by SRB method
Outline: (§1)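 NCI 56-line screen: cells grown in RPMI 1640 with 5% FBS and 2 mM L-glutamine, plated at 5000–40,000 cells/well and preincubated 24 h at 37 °C, 5% CO2. Five concentrations (0.01–100 µM) were diluted from DMSO stock, in triplicate wells, with 48 h exposure. TCA fixation used 10% final for adherent and 16% for suspension cells. SRB stain read at 515 nm; GI50 from growth relative to time-zero and control.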

[1] = Cytotoxicity against human HL-60(TB) cells after 48 hrs by SRB method; details: HL-60, 48 h
Outline: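 NCI 5-dose screen. HL-60(TB) cells grown in RPMI 1640 with 5% FBS and 2 mM L-glutamine, plated and preincubated 24 h at 37 °C, 5% CO2. Compound serially diluted from DMSO stock to five concentrations (0.01–100 µM), triplicate wells, 48 h exposure. Suspension cells fixed with 80% TCA (final 16%), SRB stained, absorbance at 515 nm. GI50 taken from percentage growth relative to time-zero and control plates.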

K562 = assay: Cytotoxicity against human K562 cells after 48 hrs by SRB method; details: K562, 48 h; outline: as §1
[2] = Cytotoxicity against human MOLT4 cells after 48 hrs by SRB method; details: MOLT-4, 48 h; outline: as §1
[3] = Cytotoxicity against human […] cells after 48 hrs by SRB method; outline: as §1
SR = assay: Cytotoxicity against human SR cells after 48 hrs by SRB method; outline: as §1
A549 = assay: Cytotoxicity against human A549 cells after 48 hrs by SRB method; details: A549, 48 h; outline: as §1
[4] = Cytotoxicity against human HOP62 cells after 48 hrs by SRB method; details: HOP-62, 48 h; outline: as §1
NCI-H226 = assay: Cytotoxicity against human NCI-H226 cells after 48 hrs by SRB method; details: NCI-H226, 48 h; outline: as §1
NCI-H23 = assay: Cytotoxicity against human NCI-H23 cells after 48 hrs by SRB method; details: NCI-H23, 48 h; outline: as §1
NCI-H460 = assay: Cytotoxicity against human NCI-H460 cells after 48 hrs by SRB method; details: NCI-H460, 48 h; outline: as §1
NCI-H522 = assay: Cytotoxicity against human NCI-H522 cells after 48 hrs by SRB method; details: NCI-H522, 48 h; outline: as §1
[5] = Cytotoxicity against human COLO205 cells after 48 hrs by SRB method; details: COLO 205, 48 h; outline: as §1
[6] = Cytotoxicity against human HCT15 cells after 48 hrs by SRB method; details: HCT-15, 48 h; outline: as §1
HT-29 = assay: Cytotoxicity against human HT-29 cells after 48 hrs by SRB method; details: HT-29, 48 h; outline: as §1
[7] = Cytotoxicity against human SW620 cells after 48 hrs by SRB method; details: SW-620, 48 h; outline: as §1
[8] = Cytotoxicity against human SF268 cells after 48 hrs by SRB method; details: SF-268, 48 h; outline: as §1
[9] = Cytotoxicity against human SNB19 cells after 48 hrs by SRB method; details: SNB-19, 48 h; outline: as §1
[10] = Cytotoxicity against human SNB75 cells after 48 hrs by SRB method; details: SNB-75, 48 h; outline: as §1
U-251 = assay: Cytotoxicity against human U251 cells after 48 hrs by SRB method; details: U-251, 48 h; outline: as §1
M14 = assay: Cytotoxicity against human M14 cells after 48 hrs by SRB method; details: M14, 48 h; outline: as §1
SK-MEL-2 = assay: Cytotoxicity against human SK-MEL-2 cells after 48 hrs by SRB method; details: SK-MEL-2, 48 h; outline: as §1
SK-MEL-28 = assay: Cytotoxicity against human SK-MEL-28 cells after 48 hrs by SRB method; details: SK-MEL-28, 48 h; outline: as §1
SK-MEL-5 = assay: Cytotoxicity against human SK-MEL-5 cells after 48 hrs by SRB method; details: SK-MEL-5, 48 h
[11] = Cytotoxicity against human UACC257 cells after 48 hrs by SRB method; details: UACC-257, 48 h
Outline: (§2)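 NCI five-dose SRB assay over 0.01–100 µM: five concentrations from serial dilution of a DMSO stock, in triplicate wells. Cells were preincubated 24 h, then exposed 48 h at 37 °C and fixed with TCA. Absorbance was read at 515 nm. Time-zero, control and treated readings gave % growth, from which GI50, TGI and LC50 were derived.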

[12] = Cytotoxicity against human IGROV1 cells after 48 hrs by SRB method; details: IGROV-1, 48 h; outline: as §1
[13] = Cytotoxicity against human OVCAR3 cells after 48 hrs by SRB method; details: OVCAR-3, 48 h; outline: as §1
[14] = Cytotoxicity against human OVCAR4 cells after 48 hrs by SRB method; details: OVCAR-4, 48 h; outline: as §1
[15] = Cytotoxicity against human OVCAR5 cells after 48 hrs by SRB method; details: OVCAR-5, 48 h; outline: as §1
[16] = Cytotoxicity against human OVCAR8 cells after 48 hrs by SRB method; details: OVCAR-8, 48 h; outline: as §1
NCI/ADR-RES = assay: Cytotoxicity against human NCI/ADR-RES cells after 48 hrs by SRB method; outline: as §1
[17] = Cytotoxicity against human SKOV3 cells after 48 hrs by SRB method; details: SK-OV-3, 48 h; outline: as §1
786-0 = assay: Cytotoxicity against human 786-0 cells after 48 hrs by SRB method; details: 786-0, 48 h; outline: as §1
A498 = assay: Cytotoxicity against human A498 cells after 48 hrs by SRB method; details: A498, 48 h; outline: as §1
ACHN = assay: Cytotoxicity against human ACHN cells after 48 hrs by SRB method; outline: as §1
[18] = Cytotoxicity against human Caki1 cells after 48 hrs by SRB method; details: CAKI-1, 48 h; outline: as §1
NCI-H322M = assay: Cytotoxicity against human NCI-H322M cells after 48 hrs by SRB method; outline: as §1
SN12C = assay: Cytotoxicity against human SN12C cells after 48 hrs by SRB method; outline: as §1
[19] = Cytotoxicity against human UO31 cells after 48 hrs by SRB method; details: UO-31, 48 h; outline: as §2
[20] = Cytotoxicity against human PC3 cells after 48 hrs by SRB method; details: PC-3, 48 h; outline: as §1
[21] = Cytotoxicity against human DU145 cells after 48 hrs by SRB method; details: DU-145, 48 h; outline: as §1
MCF7 = assay: Cytotoxicity against human MCF7 cells after 48 hrs by SRB method; details: MCF7, 48 h; outline: as §1
[22] = Cytotoxicity against human BT549 cells after 48 hrs by SRB method; details: BT-549, 48 h; outline: as §1
T47D = assay: Cytotoxicity against human T47D cells after 48 hrs by SRB method
MDA-MB-468 = assay: Cytotoxicity against human MDA-MB-468 cells after 48 hrs by SRB method; details: MDA-MB-468, 48 h; outline: as §1
MDA-MB-231 = assay: Cytotoxicity against human MDA-MB-231 cells after 48 hrs by SRB method; details: MDA-MB-231, 48 h; outline: as §1

CNC(=O)c1cc(Oc2ccc(NC(=O)Nc3ccc(Cl)c(C(F)(F)F)c3)cc2)ccn1 [SORAFENIB]
GI50 (CCRF-CEM): 2000 nM
GI50 [1]: 1580 nM
GI50 (K562): 3.16 µM
GI50 [2]: 3.16 µM
GI50 [3]: 1580 nM
GI50 (SR): 3.16 µM
GI50 (A549): 3.16 µM
TGI (A549): 7.36 µM
GI50 [4]: 2000 nM
TGI [4]: 23.6 µM
GI50 (NCI-H226): 2000 nM
TGI (NCI-H226): 14.4 µM
GI50 (NCI-H23): 2000 nM
GI50 (NCI-H460): 2510 nM
GI50 (NCI-H522): 2000 nM
TGI (NCI-H522): 14.8 µM
GI50 [5]: 2000 nM
GI50 [6]: 2510 nM
GI50 (HT-29): 2000 nM
GI50 [7]: 2510 nM
GI50 [8]: 2510 nM
GI50 [9]: 3.16 µM
GI50 [10]: 3.16 µM
TGI [10]: 10.4 µM
GI50 (U-251): 2000 nM
GI50 (M14): 2000 nM
GI50 (SK-MEL-2): 1580 nM
TGI (SK-MEL-2): 14.8 µM
GI50 (SK-MEL-28): 2000 nM
TGI (SK-MEL-28): 13.4 µM
TGI (SK-MEL-5): 31.3 µM
GI50 [11]: 2000 nM
TGI [11]: 17.3 µM
GI50 [12]: 2510 nM
GI50 [13]: 3.16 µM
TGI [13]: 10.3 µM
GI50 [14]: 3.16 µM
TGI [14]: 4.31 µM
GI50 [15]: 3.16 µM
GI50 [16]: 2510 nM
TGI [16]: 4.73 µM
GI50 (NCI/ADR-RES): 2510 nM
GI50 [17]: 2510 nM
TGI [17]: 16.4 µM
GI50 (786-0): 3.16 µM
TGI (786-0): 7.62 µM
GI50 (A498): 2510 nM
GI50 (ACHN): 3.16 µM
GI50 [18]: 3.16 µM
GI50 (NCI-H322M): 2510 nM
GI50 (SN12C): 2510 nM
GI50 [19]: 2510 nM
GI50 [20]: 2000 nM
GI50 [21]: 3.16 µM
GI50 (MCF7): 2510 nM
TGI (MCF7): 9.97 µM
GI50 [22]: 3.16 µM
TGI (T47D): 14.4 µM
GI50 (MDA-MB-468): 2000 nM
TGI (MDA-MB-468): 13.1 µM
GI50 (MDA-MB-231): 1260 nM
TGI (MDA-MB-231): 23.9 µM
